Hits are enriched below; roughly 1.8% of the tested compounds scored in any of these assays.
CHRM4 PAM = human M4 muscarinic receptor positive allosteric modulators, primary screen, CHO-K1 cells, Fluo-8 calcium fluorescence. Muscarinic acetylcholine receptor M4 (Homo sapiens), P08173. CHO-K1 hM4/Gqi5, ACh EC20; 0% = ACh EC20, 100% = maximal ACh. activation, % at 3 µM. hit rate 0.4% among 360,000;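 active = activation above its plate's cutoff, the mean activation of sample wells plus 3 SD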
Target sequence (P08173 whole entry, looked up): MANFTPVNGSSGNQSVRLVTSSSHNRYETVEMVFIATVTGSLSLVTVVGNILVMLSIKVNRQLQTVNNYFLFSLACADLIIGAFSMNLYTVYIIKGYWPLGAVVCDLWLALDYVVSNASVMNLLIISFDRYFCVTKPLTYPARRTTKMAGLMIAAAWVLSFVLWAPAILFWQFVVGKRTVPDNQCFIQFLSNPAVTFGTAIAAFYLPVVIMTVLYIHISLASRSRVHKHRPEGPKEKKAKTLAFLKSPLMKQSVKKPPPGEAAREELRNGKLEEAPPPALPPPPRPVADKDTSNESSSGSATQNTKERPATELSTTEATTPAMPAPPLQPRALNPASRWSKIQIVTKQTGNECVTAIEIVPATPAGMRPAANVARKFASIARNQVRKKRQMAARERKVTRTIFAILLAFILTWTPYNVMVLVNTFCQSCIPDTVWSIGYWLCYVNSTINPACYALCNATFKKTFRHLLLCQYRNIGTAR
M5 antag = human M5 muscarinic receptor antagonists, primary screen, CHO cells, Fluo-8 calcium fluorescence | inhibition, % at 3 µM | hit rate 0.59% among 360,000 | CHO-hM5 cells, ACh EC80 | Muscarinic acetylcholine receptor M5 (Homo sapiens), P08912;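 active = inhibition above a per-plate cutoff, the mean of that plate's test compounds plus 3 SD, cut at about 27% in these data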
CHRM4 antagonist = human M4 muscarinic receptor antagonists, primary screen, CHO cells, Fluo-8 calcium fluorescence; Muscarinic acetylcholine receptor M4 (Homo sapiens), P08173; CHO-hM4 cells, ACh EC80; AID 624125, 2012; hit rate 0.73% among 360,000; inhibition, % at 3 µM;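 active = inhibition above its plate's cutoff, the mean inhibition of sample wells plus 3 SD, cut at about 27% in these data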
M5 PAM = human M5 muscarinic receptor positive allosteric modulators, primary screen, CHO-K1 cells, Fluo-8 calcium fluorescence | AID 624038, 2012 | CHO-K1 hM5, ACh EC20 PAM; 0% = ACh EC20, 100% = ACh EC100 | Muscarinic acetylcholine receptor M5 (Homo sapiens), P08912 | hit rate 0.3% among 360,000 | activation, % at 3 µM;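 active = activation above the run cutoff, the mean activation of all test compounds plus 3 SD, cut at about 18% in these data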
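Replicates: One well per compound, no replicates | System: Human M5 receptor in CHO-K1 cells | Benchmarks: Low control EC20 acetylcholine (0%), high control EC100 acetylcholine (100%) | Probe or stimulus: Acetylcholine, EC20 level | Times: Fluo-8 loading 80 min at 37 °C plus 30 min room temperature | Signal: Intracellular calcium via Fluo-8 fluorescence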
M4 ag = human M4 muscarinic receptor agonists, primary screen, CHO-K1 cells, Fluo-8 calcium fluorescence; AID 624127, 2012; hit rate 0.14% among 360,000; CHO-K1 hM4/Gqi5; vehicle 0%, full acetylcholine response 100%; activation, % at 3 µM; Muscarinic acetylcholine receptor M4 (Homo sapiens), P08173;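 active = activation above the run mean over all test wells plus 3 SD, cut at about 32% in these data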;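 note: peak over basal fluorescence ratio per well then scaled between controls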
CHRM5 agonist = human M5 muscarinic receptor agonists, primary screen, CHO-K1 cells, Fluo-8 calcium fluorescence; Muscarinic acetylcholine receptor M5 (Homo sapiens), P08912; CHO-K1 hM5 cells; 0% DMSO wells, 100% maximal acetylcholine response; activation, % at 3 µM; hit rate 0.19% among 360,000;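 active = activation above the run's mean over test compounds plus 3 SD, cut at about 23% in these data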;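 note: signal is peak over basal fluorescence ratio across the kinetic read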
Numbers stand for hits; – = inactive.

SMILES	CHRM4 PAM	M5 antag	CHRM4 antagonist	M5 PAM	M4 ag	CHRM5 agonist
Cc1ccc(CN2CCN(Cc3ccc4cc(F)ccc4n3)CC2CCO)o1 (configuration not stated)	–	–	–	–	–	–
CCc1c(C)c2ccc(OCC(=O)N(C)C)c(C)c2oc1=O	–	–	–	–	–	–
Cn1ccc(C(=O)OCC(=O)Nc2cccc(Cl)c2)n1	–	–	–	–	–	–
O=C(COC(=O)C1CCC1)NCc1ccccc1	24	–	–	–	–	–
Cc1ccnc(NS(=O)(=O)c2ccc(NS(=O)(=O)c3ccccc3)cc2)n1	–	–	–	23	–	–
CCn1c(SCC(=O)NNC(=O)c2ccc(OC)cc2)nnc1C1CC1	–	–	–	–	–	–
COc1ccc(NC(=O)C2CCCN(S(C)(=O)=O)C2)c(OC)c1 (configuration not stated)	–	–	–	19	–	–
Cc1csc(=O)n1CC(=O)Nc1ccc(Cl)c(Cl)c1	–	–	–	–	–	–
O=C(NC1CCCC1)c1ccc2c(c1)N(Cc1ccccc1)CCS2	–	–	–	18	–	–
CCOC(=O)c1ccc(N[C@@H]2CCN3C(=O)c4ccccc4[C@@H]3C[C@H]2O)cc1	–	–	–	–	–	–
CCn1c2c(c(=N)c3c1CCC3)CCC2	–	32	–	–	–	–
O=C(O)C1C2CC(C(Br)C2Br)C1C(=O)O (configuration not stated)	–	–	–	–	–	–
COc1c(C)cc(C(O)c2ncc(-c3ccc4ccccc4c3)[nH]2)cc1C (configuration not stated)	–	–	–	–	–	–
Cc1ccccc1NC(=O)CSc1nnc(NC(=O)c2ccco2)s1	–	–	–	–	–	–
O=C(c1ccc(OC2CCN(CCCc3ccccc3)CC2)cc1)N1CCCC1	–	–	30	–	–	–
CC(Oc1ccc2c(-c3ccccc3)cc(=O)oc2c1)C(=O)N1CCOCC1 (configuration not stated)	–	–	–	–	–	–
Cc1ccc(CN2C(=O)CCC2C(=O)NC2CC2)cc1 (configuration not stated)	26	–	–	–	–	–
Oc1ccc(Cl)cc1C1=NNC(c2cc(Br)cc3c2OCOC3)C1 (configuration not stated)	–	–	–	21	–	–
CCOc1ccc(/C=C(\C(=O)O)c2ccc(S(=O)(=O)N3CCCCC3)s2)cc1OC	–	–	–	–	–	–
CC(C)(C)C(=O)Nc1cccc(-c2nc3ccccc3c(=O)o2)c1	–	–	–	–	–	–
CSC(=S)N/N=C(\C)c1ccccc1	–	–	–	–	–	–
CCCCc1ccc(N/C(N)=N/c2nc(C)cc(C)n2)cc1	–	77.3	86.7	–	114.5	51.1
COc1ccc(C(=O)n2cnc3ccccc32)cc1	14.3	–	–	–	–	–
Cc1cccc2sc(N(CCCN(C)C)C(=O)c3ccco3)nc12	–	49	73	–	–	–
COc1cc(/C=C2\SC(=S)N(Nc3ncc(C(F)(F)F)cc3Cl)C2=O)ccc1O	–	–	38.8	–	–	–
SMILES	CHRM4 PAM	M5 antag	CHRM4 antagonist	M5 PAM	M4 ag	CHRM5 agonist
CC(=O)Nc1ccccc1NC(=O)C/C(C)=N/NC(=O)c1ccc([N+](=O)[O-])c(Cl)c1	24	–	–	–	–	–
O=C1NC(=S)N/C1=C\c1ccc(Oc2ccc(C(F)(F)F)cc2[N+](=O)[O-])c(Cl)c1	–	–	–	19	–	–
COc1cccc(-c2nc(CS(=O)(=O)CC(=O)N3CCN(C)CC3)c(C)o2)c1	–	–	–	–	–	52
CCOc1ccc(N2C(=O)CSC2=S)cc1	–	–	–	18	–	–
Cc1cc(C)c(OCC(=O)Nc2ccc(NC(=O)c3ccco3)cc2)c([N+](=O)[O-])c1	–	–	–	26	–	–
COc1ccccc1N1CCN(C(=O)c2cn(Cc3ccccc3)nc2-c2cccnc2)CC1	–	–	–	–	–	29.4
CC1=C(C)CC(C(=O)NC2CCN(C(C)C)CC2)C(C(=O)O)C1 (configuration not stated)	–	37	–	–	–	–
COc1cc(-c2c(C(=O)c3ccccc3)[nH]c(N)c2C(N)=O)ccc1F	–	–	–	–	–	–
CCCCc1c(-c2cccc(OC)c2)ncn1CCc1ccccc1OC	–	32.8	40.8	–	–	–
CCOc1ccc(N2CC(C(=O)Nc3cccnc3)CC2=O)cc1 (configuration not stated)	–	–	–	–	–	–
COc1cccc(C2Nc3ccccc3C(=O)N2Cc2ccccc2)c1 (configuration not stated)	–	28	–	28	–	–
COc1ccc(CN(C)C(=O)c2ccc(NS(=O)(=O)c3ccc(F)cc3)cc2)c(OC)c1	–	–	–	–	–	–
CCN(CC)c1ccc(/C=C(/C#N)c2nc3ccc(C)cc3[nH]2)c(OC(C)C)c1	–	69.0	56.0	–	46.4	58.5
O=C(COc1c(CO)cc(Br)cc1CO)NC1CCCc2ccccc21 (configuration not stated)	–	–	–	–	–	–
CC(C)N1CCC(N2CCN(Cc3cc(F)ccc3-n3cccn3)CC2CCO)CC1 (configuration not stated)	–	–	–	22	–	–
C[C@H]1CN([C@@H](C)CO)C(=O)CCCn2nncc2CO[C@H]1CN(C)C(=O)C1CC1	–	–	–	–	–	–
C[N+]1(CC(=O)OC2CCCCCCCCCCC2)CCCC1	–	–	35	–	–	–
OCCC1CN(Cc2ccncc2)CCN1C1CCCC1 (configuration not stated)	–	–	–	–	–	–
C=CCNC(=S)Nc1ccccc1-c1nnc2n1CCCCC2	–	30	–	–	–	–
O=S(=O)(/N=S1\CC=CCN1S(=O)(=O)c1ccccc1)c1ccccc1 (configuration not stated)	–	–	–	–	60	34
COc1cc2nc(C3CCC3)nc(N3CCN(c4ccccc4OC)CC3)c2cc1OC	–	–	43	–	–	–
